Laboratory results reported in ChEMBL document CHEMBL1129303, “Potent human immunodeficiency virus type 1 protease inhibitors that utilize noncoded D-amino acids as P2/P3 ligands” (J Med Chem, 1996).
Several values for one entry are separate records, joined by “and”; a condition that tells them apart may be missing. Identical values can stand only once.

Key:
MT2 = assay: Antiviral activity against MT-2 cells; assay type: functional, cell-based; conditions: Homo sapiens
CCRF-CEM [1] = assay: Antiviral activity against CEM cells; assay type: functional, cell-based; conditions: Homo sapiens
[2] = molecular target: Human immunodeficiency virus type 1 protease (Human immunodeficiency virus 1, UniProt Q72874); assay: Inhibitory activity against HIV-1 protease
[3] = Maximum plasma concentration in rat upon oral administration of 40 mg/kg; assay type: ADME, organism-based; parameters: dose 40 mg/kg, route oral
Summary of the method: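 Fasted (16-18 h) Harlan Sprague-Dawley rats, jugular cannula implanted ≥48 h earlier, gavaged 40 mg/kg in acacia/Tween emulsion, n=2. Plasma from 0-4 h blood draws diluted 1:49 and assayed by HIV protease cleavage of FITC-labelled peptide (5 h, 37 °C, MES pH 5.5) with HPLC quantitation. Inhibitory activity read against a standard curve of parent compound; Cmax is the peak.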

CCRF-CEM [4] = assay: In vitro inhibitory activity against replication of HIV type-1 virus in CEM cells; assay type: functional, cell-based; conditions: Homo sapiens

SMILES | IC50 (MT2) [nM] | IC50 (CCRF-CEM [1]) [nM] | IC50 [2] | Cmax [3] [ng/mL] | IC50 (CCRF-CEM [4]) [nM]
CC(C)(C)NC(=O)c1ccccc1C[C@@H](O)[C@H](Cc1ccccc1)NC(=O)[C@H](CSc1ccc2ccccc2n1)NS(C)(=O)=O | 6440 | 5400 | 60 nM | – | –
CC(C)(C)NC(=O)c1ccccc1C[C@@H](O)[C@H](Cc1ccccc1)NC(=O)[C@H](CSc1ccccc1)NS(C)(=O)=O | 2750 | 4370 | 44 nM | – | –
CC(C)(C)NC(=O)c1ccccc1C[C@@H](O)[C@H](Cc1ccccc1)NC(=O)[C@@H](N)CC(=O)OCc1ccccc1 | – | – | > 1000 nM | – | –
CC(=O)N[C@@H](CSc1ccccc1)C(=O)N[C@@H](Cc1ccccc1)[C@H](O)Cc1ccccc1C(=O)NC(C)(C)C | 11300 | 5400 | 220 nM | – | –
CC(C)(C)NC(=O)c1ccccc1C[C@@H](O)[C@H](Cc1ccccc1)NC(=O)[C@H](CSc1ccc2ccccc2c1)NS(C)(=O)=O | 800 | 530 | 1.8 nM | – | –
CC(C)(C)NC(=O)c1ccccc1C[C@@H](O)[C@H](Cc1ccccc1)NC(=O)[C@H](C[S+]([O-])c1cccc2ccccc12)NS(C)(=O)=O (stereo partly drawn) | 6 | < 0.5 | 0.45 nM | < 250 | 0.8
CC(C)(C)NC(=O)c1ccccc1C[C@@H](O)[C@H](Cc1ccccc1)NC(=O)[C@H](C[S+]([O-])c1ccccc1)NS(C)(=O)=O (stereo partly drawn) | 500 | 100 | 1.9 nM | – | –
CCCC(=O)N[C@@H](CC(=O)OCc1ccccc1)C(=O)N[C@@H](Cc1ccccc1)[C@H](O)Cc1ccccc1C(=O)NC(C)(C)C | 24200 | 8700 | 323 nM | – | –
CC(C)(C)NC(=O)c1ccccc1C[C@@H](O)[C@H](Cc1ccccc1)NC(=O)[C@H](CS(=O)(=O)c1cccc2ccccc12)NS(C)(=O)=O | 8.8 | < 0.5 | 0.44 nM | – | 49
COc1ccc(SC[C@H](NS(C)(=O)=O)C(=O)N[C@@H](Cc2ccccc2)[C@H](O)Cc2ccccc2C(=O)NC(C)(C)C)cc1 | 1910 | 1800 | 16 nM | – | –
CC(C)(C)NC(=O)c1ccccc1C[C@@H](O)[C@H](Cc1ccccc1)NC(=O)[C@H](C[S+]([O-])c1ccc(F)cc1)NS(C)(=O)=O (stereo partly drawn) | 900 | 165 | 0.38 nM | 2200 | –
CC(C)(C)NC(=O)c1ccccc1C[C@@H](O)[C@H](Cc1ccccc1)NC(=O)[C@H](CSc1ccccn1)NS(C)(=O)=O | – | – | 910 nM | – | –
CC(C)(C)NC(=O)c1ccccc1C[C@@H](O)[C@H](Cc1ccccc1)NC(=O)[C@H](CSc1ccc(F)cc1)NS(C)(=O)=O | 2880 | 2130 | 4.4 nM | – | –
CC(C)(C)NC(=O)c1ccccc1C[C@@H](O)[C@H](Cc1ccccc1)NC(=O)[C@H](CS(=O)(=O)c1ccc2ccccc2n1)NS(C)(=O)=O | 5 | < 0.5 | 0.3 nM | < 100 | 12
COc1ccc(S(=O)(=O)C[C@H](NS(C)(=O)=O)C(=O)N[C@@H](Cc2ccccc2)[C@H](O)Cc2ccccc2C(=O)NC(C)(C)C)cc1 | 150 | 54 | 2.4 nM | < 300 | 107
CCC(=O)N[C@@H](CC(=O)OCc1ccccc1)C(=O)N[C@@H](Cc1ccccc1)[C@H](O)Cc1ccccc1C(=O)NC(C)(C)C | 9880 | 5200 | 73 nM | – | –
CC(C)(C)NC(=O)c1ccccc1C[C@@H](O)[C@H](Cc1ccccc1)NC(=O)[C@H](CS(=O)(=O)c1ccccc1)NS(C)(=O)=O | 176 | 72 | 5.7 nM | < 300 | 83
CC(=O)N[C@@H](C[S+]([O-])c1ccc2ccccc2n1)C(=O)N[C@@H](Cc1ccccc1)[C@H](O)Cc1ccccc1C(=O)NC(C)(C)C (stereo partly drawn) | 180 | 72 | 0.25 nM | – | –

SMILES | IC50 (MT2) [nM] | IC50 (CCRF-CEM [1]) [nM] | IC50 [2] | Cmax [3] [ng/mL] | IC50 (CCRF-CEM [4]) [nM]
CC(C)(C)NC(=O)c1ccccc1C[C@@H](O)[C@H](Cc1ccccc1)NC(=O)[C@H](C[S+]([O-])c1ccc2ccccc2c1)NS(C)(=O)=O (stereo partly drawn) | 4.3 | < 0.5 | 3.5 nM | 330 | 6.7
CC(C)(C)NC(=O)c1ccccc1C[C@@H](O)[C@H](Cc1ccccc1)NC(=O)[C@H](CS(=O)(=O)Cc1ccccc1)NS(C)(=O)=O | 730 | 800 | 19.4 nM | – | –
CC(C)(C)NC(=O)c1ccccc1C[C@@H](O)[C@H](Cc1ccccc1)NC(=O)[C@H](CS(=O)(=O)c1ccccn1)NS(C)(=O)=O | – | – | 22 nM | – | –
CC(C)(C)NC(=O)c1ccccc1C[C@@H](O)[C@H](Cc1ccccc1)NC(=O)[C@H](C[S+]([O-])c1ccccn1)NS(C)(=O)=O (stereo partly drawn) | 770 | 330 | 19.3 nM and 7.9 nM | < 200 | 474
CC(C)(C)NC(=O)c1ccccc1C[C@@H](O)[C@H](Cc1ccccc1)NC(=O)[C@H](CS(=O)(=O)c1ccc(Cl)cc1)NS(C)(=O)=O | 24 | 138 | 0.34 nM | < 300 | 16
CC(C)(C)NC(=O)c1ccccc1C[C@@H](O)[C@H](Cc1ccccc1)NC(=O)[C@H](CS(=O)(=O)c1ccc(C(F)(F)F)cc1)NS(C)(=O)=O | 450 | 204 | 2 nM | < 300 | 646
CC(=O)N[C@@H](CS(=O)(=O)c1ccc2ccccc2n1)C(=O)N[C@@H](Cc1ccccc1)[C@H](O)Cc1ccccc1C(=O)NC(C)(C)C | – | – | 0.28 nM | – | 59
CC(C)(C)NC(=O)c1ccccc1C[C@@H](O)[C@H](Cc1ccccc1)NC(=O)C(CS(=O)(=O)c1ccc2ccccc2n1)NS(C)(=O)=O (stereo partly drawn) | 3030 | 2060 | 2.8 nM | – | 5780
Cn1nnnc1SC[C@H](NS(C)(=O)=O)C(=O)N[C@@H](Cc1ccccc1)[C@H](O)Cc1ccccc1C(=O)NC(C)(C)C | 9260 | 6680 | 17.5 nM | – | –
CC(=O)N[C@@H](CS(=O)(=O)c1ccccc1)C(=O)N[C@@H](Cc1ccccc1)[C@H](O)Cc1ccccc1C(=O)NC(C)(C)C | 820 | 815 | 20 nM | – | –
CC(=O)N[C@@H](CSc1ccc2ccccc2n1)C(=O)N[C@@H](Cc1ccccc1)[C@H](O)Cc1ccccc1C(=O)NC(C)(C)C | – | – | 14.7 nM | – | –
CC(=O)N[C@@H](CS(=O)(=O)c1ccc2ccccc2c1)C(=O)N[C@@H](Cc1ccccc1)[C@H](O)Cc1ccccc1C(=O)NC(C)(C)C | 31 | 11 | 0.32 nM | < 100 | –
CC(C)(C)NC(=O)c1ccccc1C[C@@H](O)[C@H](Cc1ccccc1)NC(=O)[C@H](CSc1ccc(C(F)(F)F)cc1)NS(C)(=O)=O | 5910 | 2930 | 170 nM | – | –
CC(C)(C)NC(=O)c1ccccc1C[C@@H](O)[C@H](Cc1ccccc1)NC(=O)[C@H](CS(=O)(=O)c1ccc(F)cc1)NS(C)(=O)=O | 440 | 59 | 0.77 nM | < 300 | 32
Cn1nnnc1[S+]([O-])C[C@H](NS(C)(=O)=O)C(=O)N[C@@H](Cc1ccccc1)[C@H](O)Cc1ccccc1C(=O)NC(C)(C)C (stereo partly drawn) | – | – | 2.1 nM | 490 | 5010
CC(C)(C)NC(=O)c1ccccc1C[C@@H](O)[C@H](Cc1ccccc1)NC(=O)[C@H](CSc1cccc2ccccc12)NS(C)(=O)=O | 760 | 270 | 1.2 nM | – | 323
CC(C)(C)NC(=O)c1ccccc1C[C@@H](O)[C@H](Cc1ccccc1)NC(=O)[C@H](C[S+]([O-])c1ccc(C(F)(F)F)cc1)NS(C)(=O)=O (stereo partly drawn) | 116 | 53 | 2.3 nM | < 200 | –
CC(C)(C)NC(=O)c1ccccc1C[C@@H](O)[C@H](Cc1ccccc1)NC(=O)[C@H](CSCc1ccccc1)NS(C)(=O)=O | 926 | 1650 | 14.7 nM | – | –
